One compound from ChEMBL document CHEMBL4052819 (2017) can be followed below.

In brackets after ≈: the same amount, converted by molar mass. Activity calls are given as the source filed them. No cut-off for these calls is given here. Non-standard residues stand in square brackets, D forms with d. Residues, ends and D or L forms follow the SMILES beside them. Cha = N[C@@H](CC1CCCCC1)C(=O)O; Dab = NCC[C@H](N)C(=O)O

Assay [1] relates to Klebsiella pneumoniae. In words: Bactericidal activity against Klebsiella pneumoniae ATCC 13883. It is filed as functional. The note with it: read-out: MBC99.9. In short, it runs like this: (§1)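 MBC from MIC plates at end point: 50 μL from each well with no visible growth plated on tryptic soy agar and counted. MBC taken as lowest concentration giving ≥99.9% fall in viable count relative to initial inoculum. Three independent experiments, one replicate each.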

Assay [2] concerns Staphylococcus aureus. In words: Bactericidal activity against Staphylococcus aureus ATCC 29213. The note with it: read-out: MBC99.9. The class given is functional. In short, it runs like this: as §1
Assay [3] has as its system Pseudomonas aeruginosa. In words: Bactericidal activity against Pseudomonas aeruginosa ATCC 27853 at 16 to 32 ug/ml after 24 hrs by time-kill assay. The class given is functional. The procedure, abridged:
(§2)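 Time-kill at 8, 16 and 32 μg/mL; survivors counted on tryptic soy agar at 0, 2, 4, 6 and 24 h. Three independent experiments, one replicate each.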

Assay [4] relates to Escherichia coli. The experiment in a line: Antibacterial activity against carbapenem-resistant Escherichia coli clinical isolate expressing beta-lactamase NDM after 18 to 20 hrs by broth microdilution method. The class given is functional. In short, it runs like this:
(§3)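 Broth microdilution in tryptic soy broth: 2-fold dilutions mixed 1:1 with ~1.5 × 10^5 CFU/mL bacterial suspension in TSB, final 0.5–32 μg/mL, 37 °C for 18–20 h. MIC = lowest concentration with no visible growth. At least three independent experiments, one replicate each.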
For orientation: Broth dilution looks for growth in wells or tubes with falling amounts of substance.

Assay [5] concerns Escherichia coli. In words: Antibacterial activity against Escherichia coli ATCC 25922 after 18 to 20 hrs in presence of 95% serum by broth microdilution method. The class given is functional. In short, it runs like this:
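Same microdilution with human serum as medium: compound 2-fold diluted in 100% serum, mixed 1:1 with 90% serum holding ~1.5 × 10^5 CFU/mL, giving 95% serum and final 0.5–64 μg/mL. MIC read as no visible growth after incubation as for the broth test.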

The test system of assay [6] is Pseudomonas aeruginosa. In words: Induction of cytoplasmic membrane damage in Pseudomonas aeruginosa ATCC 27853 assessed as intracellular potassium ion release at 32 to 64 ug/ml by PBFI probe-based fluorescence assay. The class given is functional, cell-based. In short, it runs like this: (§4)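 Mid-log cells washed and suspended in 5 mM HEPES pH 7.2 + 5 mM glucose. PBFI K+ probe added at final 2 μM, then compound at final 8–64 μg/mL; fluorescence read at ex 346/em 505 nm. Three independent experiments; change in fluorescence analysed by ANOVA with Tukey HSD.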

Assay [7] has as its system Staphylococcus aureus. In words: Bactericidal activity against Staphylococcus aureus ATCC 29213 at 32 ug/ml after 60 mins in presence of LTA. The class given is functional. The procedure, abridged:
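S. aureus at ~10^6 CFU/mL mixed with S. aureus LTA (final 10, 25, 50 or 100 μg/mL), then compound at final 32 μg/mL. Incubated 37 °C, 200 rpm, 60 min; survivors counted on TSA. Four independent experiments, one replicate each.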

The subject of assay [8] is Staphylococcus aureus. The experiment in a line: Induction of cytoplasmic membrane damage in Staphylococcus aureus ATCC 29213 assessed as intracellular potassium ion release at 32 to 64 ug/ml by PBFI probe-based fluorescence assay. The class given is functional, cell-based. The procedure, abridged: as §4
Assay [9] concerns Pseudomonas aeruginosa. In words: Bactericidal activity against Pseudomonas aeruginosa ATCC 27853 at 8 ug/ml after 24 hrs by time-kill assay. The class given is functional. The procedure, abridged:
as §2

The subject of assay [10] is Escherichia coli. The experiment in a line: Antibacterial activity against carbapenem-resistant Escherichia coli clinical isolate expressing beta-lactamase KPC3, TEM1 after 18 to 20 hrs by broth microdilution method. The class given is functional. The procedure, abridged: as §3
Assay [11] concerns Pseudomonas aeruginosa. The experiment in a line: Bactericidal activity against Pseudomonas aeruginosa ATCC 27853 at 16 ug/ml after 60 mins in presence of LPS. It is filed as functional. The procedure, abridged: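 P. aeruginosa at ~10^6 CFU/mL in TSB with E. coli O111:B4 LPS (final 10, 25, 50 or 100 μg/mL), then compound at final 16 μg/mL. Incubated 37 °C, 200 rpm, 60 min; survivors counted on TSA. Three independent experiments, one replicate each.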

The subject of assay [12] is Pseudomonas aeruginosa. The experiment in a line: Bactericidal activity against Pseudomonas aeruginosa ATCC 27853 at 16 ug/ml after 2 hrs by time-kill assay relative to control. It is filed as functional. The procedure, abridged:
as §2

For assay [13], the system named is Pseudomonas aeruginosa. The experiment in a line: Bactericidal activity against Pseudomonas aeruginosa ATCC 27853 at 32 ug/ml after 2 hrs by time-kill assay relative to control. It is filed as functional. The procedure, abridged:
as §2

For assay [14], the system named is Escherichia coli. The experiment in a line: Antibacterial activity against Escherichia coli ATCC 25922 in presence of 100% serum after 12 hrs by broth microdilution method. It is filed as functional. The note with it: ATCC 25922, 12 h. In short, it runs like this: (§5)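 Serum stability: compound added to 100% human serum at final 64 μg/mL, held at 37 °C, sampled at 0, 6, 12 and 24 h. […] Residual activity compared with untreated control.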

In assay [15] the test system is Klebsiella pneumoniae. In words: Antibacterial activity against carbapenem-resistant Klebsiella pneumoniae clinical isolate expressing beta-lactamase KPC after 18 to 20 hrs by broth microdilution method. The class given is functional. In short, it runs like this:
as §3

Assay [16] concerns Escherichia coli. The experiment in a line: Antibacterial activity against Escherichia coli ATCC 25922 in presence of 100% serum after 6 hrs by broth microdilution method. It is filed as functional. The note with it: ATCC 25922, 6 h. The procedure, abridged: as §5

The term MIC denotes the least concentration at which growth counts as inhibited. In the case of `CC(C)C[C@H](NC(=O)[C@@H](Cc1ccccc1)NC(=O)[C@H](CCN)NC(=O)[C@H](Cc1ccccc1)NC(=O)[C@H](CCN)NC(=O)[C@@H](N)CC1CCCCC1)C(=O)N[C@@H](CCN)C(=O)N[C@H](CC(C)C)C(=O)N[C@@H](Cc1ccccc1)C(=O)N[C@@H](CO)C(N)=O` (H-[Cha][Dab]F[Dab][dF]L[Dab][dL]FS-NH2), the MBC in the assay on Klebsiella pneumoniae [1] worked out at 4 µg/mL (≈ 3.26 µM); in the assay with Staphylococcus aureus [2], 8 µg/mL (≈ 6.53 µM). Further, the result in the assay with Pseudomonas aeruginosa [3], with Pseudomonas aeruginosa [6] and with Staphylococcus aureus [8] was Active. Also, the MIC in the assay on Escherichia coli [4] is 0.5 µg/mL (≈ 0.408 µM); with Escherichia coli [5] it was 8 µg/mL; in the assay on Escherichia coli [10], 0.5 to 1 µg/mL (≈ 0.408 to 0.816 µM); in the assay with Escherichia coli [14], 4 to 8 µg/mL; in the assay with Klebsiella pneumoniae [15], 1 to 2 µg/mL (≈ 0.816 to 1.63 µM); in the assay with Escherichia coli [16] it was 4 to 8 µg/mL. The outcome in the assay with Staphylococcus aureus [7], with Pseudomonas aeruginosa [9] and with Pseudomonas aeruginosa [11] was inactive. The Activity is reported as 3.7 deltalog10CFU/ml in the assay on Pseudomonas aeruginosa [12] and 5.1 deltalog10CFU/ml in the assay on Pseudomonas aeruginosa [13].
